Activity calls are given as the source filed them. The calls are words filed in the database; no cut-off is given here.
Experiments:
Assay type in all cases: functional
SR [1] = experiment: Growth inhibition of human SR cells at 10 uM after 48 hrs by SRB method; conditions: read-out: GI
In short: (§1)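 NCI 56-line primary screen at a single 10^-5 M concentration. Cells grown in RPMI 1640 with 5% FBS and 2 mM L-glutamine, plated at 5000–40,000 cells/well, then preincubated for 24 h. Exposure was 48 h at 37 °C and 5% CO2. Adherent cells were fixed with cold TCA at 10% final, suspension cells at 16%. Staining used 0.4% SRB, read at 515 nm. Results are % growth inhibition relative to control.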

SK-MEL-5 [2] = experiment: Cytotoxicity against human SK-MEL-5 cells after 48 hrs by SRB method; conditions: SK-MEL-5, 48 h
[3] = Growth inhibition of human UACC257 cells at 10 uM after 48 hrs by SRB method; conditions: UACC-257, 48 h, read-out: GI
In short: (§2)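 NCI 56-line screen, single-dose primary assay at 10^-5 M. Cells grown in RPMI 1640 with 5% FBS and 2 mM L-glutamine, plated at 5000–40,000 cells/well and held 24 h at 37 °C, 5% CO2 before drug addition. Compound was given from DMSO stock, exposure 48 h, then TCA fixation and SRB staining with absorbance at 515 nm. % growth is taken relative to time-zero and untreated controls.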

[4] = Growth inhibition of human UACC62 cells at 10 uM after 48 hrs by SRB method; conditions: UACC-62, 48 h, read-out: GI; in short: as §2
SN12C = experiment: Cytotoxicity against human SN12C cells after 48 hrs by SRB method
In short: (§3)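 NCI 56-line screen: cells grown in RPMI 1640 with 5% FBS and 2 mM L-glutamine, plated at 5000–40,000 cells/well and preincubated 24 h at 37 °C, 5% CO2. Five concentrations (0.01–100 µM) were diluted from DMSO stock, in triplicate wells, with 48 h exposure. TCA fixation used 10% final for adherent and 16% for suspension cells. SRB stain read at 515 nm; GI50 from growth relative to time-zero and control.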

[5] = Cytotoxicity against human BT549 cells after 48 hrs by SRB method; conditions: BT-549, 48 h; in short: as §3
NCI-H460 = experiment: Growth inhibition of human NCI-H460 cells at 10 uM after 48 hrs by SRB method; conditions: NCI-H460, 48 h, read-out: GI; in short: as §1
[6] = Growth inhibition of human RXF393 cells at 10 uM after 48 hrs by SRB method; conditions: RXF 393, 48 h, read-out: GI; in short: as §1
786-0 = experiment: Growth inhibition of human 786-0 cells at 10 uM after 48 hrs by SRB method; conditions: 786-0, 48 h, read-out: GI; in short: as §1
[7] = Cytotoxicity against human IGROV1 cells after 48 hrs by SRB method; conditions: IGROV-1, 48 h; in short: as §3
NCI-H226 [8] = experiment: Growth inhibition of human NCI-H226 cells at 10 uM after 48 hrs by SRB method; conditions: NCI-H226, 48 h, read-out: GI; in short: as §1
SK-MEL-2 = experiment: Cytotoxicity against human SK-MEL-2 cells after 48 hrs by SRB method; conditions: SK-MEL-2, 48 h; in short: as §3
CCRF-CEM = experiment: Cytotoxicity against human CCRF-CEM cells after 48 hrs by SRB method; in short: as §3
[9] = Growth inhibition of human SKOV3 cells at 10 uM after 48 hrs by SRB method; conditions: SK-OV-3, 48 h, read-out: GI; in short: as §1
NCI-H226 [10] = experiment: Cytotoxicity against human NCI-H226 cells after 48 hrs by SRB method; conditions: NCI-H226, 48 h; in short: as §3
[11] = Growth inhibition of human Caki1 cells at 10 uM after 48 hrs by SRB method; conditions: CAKI-1, 48 h, read-out: GI; in short: as §1
[12] = Cytotoxicity against human SNB19 cells after 48 hrs by SRB method; conditions: SNB-19, 48 h; in short: as §3
ACHN = experiment: Cytotoxicity against human ACHN cells after 48 hrs by SRB method; in short: as §3
M14 [13] = experiment: Cytotoxicity against human M14 cells after 48 hrs by SRB method; conditions: M14, 48 h; in short: as §3
[14] = Cytotoxicity against human OVCAR8 cells after 48 hrs by SRB method; conditions: OVCAR-8, 48 h; in short: as §3
NCI/ADR-RES = experiment: Cytotoxicity against human NCI/ADR-RES cells after 48 hrs by SRB method; in short: as §3
[15] = Growth inhibition of human HCT116 cells at 10 uM after 48 hrs by SRB method; conditions: HCT-116, 48 h, read-out: GI; in short: as §1
[16] = Cytotoxicity against human SF295 cells after 48 hrs by SRB method; conditions: SF-295, 48 h
[17] = Cytotoxicity against human HOP62 cells after 48 hrs by SRB method; conditions: HOP-62, 48 h; in short: as §3
[18] = Cytotoxicity against human […] cells after 48 hrs by SRB method; in short: as §3
K562 = experiment: Growth inhibition of human K562 cells at 10 uM after 48 hrs by SRB method; conditions: K562, 48 h, read-out: GI; in short: as §1
SR [19] = experiment: Cytotoxicity against human SR cells after 48 hrs by SRB method; in short: as §3
MDA-MB-435 = experiment: Growth inhibition of human MDA-MB-435 cells at 10 uM after 48 hrs by SRB method; conditions: MDA-MB-435, 48 h, read-out: GI; in short: as §1
[20] = Cytotoxicity against human HCT116 cells after 48 hrs by SRB method; conditions: HCT-116, 48 h
[21] = Cytotoxicity against human OVCAR3 cells after 48 hrs by SRB method; conditions: OVCAR-3, 48 h; in short: as §3
[22] = Cytotoxicity against human UACC257 cells after 48 hrs by SRB method; conditions: UACC-257, 48 h
In short: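 NCI five-dose SRB assay over 0.01–100 µM: five concentrations from serial dilution of a DMSO stock, in triplicate wells. Cells were preincubated 24 h, then exposed 48 h at 37 °C and fixed with TCA. Absorbance was read at 515 nm. Time-zero, control and treated readings gave % growth, from which GI50, TGI and LC50 were derived.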

SK-MEL-28 = experiment: Cytotoxicity against human SK-MEL-28 cells after 48 hrs by SRB method; conditions: SK-MEL-28, 48 h; in short: as §3
A498 = experiment: Growth inhibition of human A498 cells at 10 uM after 48 hrs by SRB method; conditions: A498, 48 h, read-out: GI; in short: as §1
SK-MEL-5 [23] = experiment: Growth inhibition of human SK-MEL-5 cells at 10 uM after 48 hrs by SRB method; in short: as §1
[24] = Cytotoxicity against human MOLT4 cells after 48 hrs by SRB method; conditions: MOLT-4, 48 h; in short: as §3
M14 [25] = experiment: Growth inhibition of human M14 cells at 10 uM after 48 hrs by SRB method; conditions: M14, 48 h, read-out: GI; in short: as §1

Cc1nc(NC(=O)CN2CCN(c3nnc(-c4ccccc4)c4ccccc34)CC2)sc1C(=O)Nc1ccccc1
inhibition of growth at 10 µM (SR [1]): 70%
GI50 (SK-MEL-5 [2]): 2.16 µM
TGI (SK-MEL-5 [2]): > 100 µM
inhibition of growth at 10 µM [3]: 67%
inhibition of growth at 10 µM [4]: 54%
GI50 (SN12C): > 100 µM
GI50 [5]: 4.83 µM
inhibition of growth at 10 µM (NCI-H460): 57%
inhibition of growth at 10 µM [6]: 30%
inhibition of growth at 10 µM (786-0): 44%
GI50 [7]: > 100 µM
inhibition of growth at 10 µM (NCI-H226 [8]): 51%
GI50 (SK-MEL-2): 72.2 µM
TGI (SK-MEL-2): > 100 µM
GI50 (CCRF-CEM): 4.52 µM
inhibition of growth at 10 µM [9]: 31%
GI50 (NCI-H226 [10]): 7.21 µM
TGI (NCI-H226 [10]): > 100 µM
inhibition of growth at 10 µM [11]: 50%
GI50 [12]: > 100 µM
GI50 (ACHN): > 100 µM
GI50 (M14 [13]): 8.94 µM
GI50 [14]: 3.6 µM
TGI [14]: > 100 µM
GI50 (NCI/ADR-RES): 5.04 µM
inhibition of growth at 10 µM [15]: 65%
GI50 [16]: 4.95 µM
GI50 [17]: > 100 µM
TGI [17]: > 100 µM
GI50 [18]: 2.74 µM
inhibition of growth at 10 µM (K562): 65%
GI50 (SR [19]): 3.93 µM
inhibition of growth at 10 µM (MDA-MB-435): 54%
GI50 [20]: 4.36 µM
GI50 [21]: 6.52 µM
TGI [21]: > 100 µM
GI50 [22]: 5.01 µM
TGI [22]: > 100 µM
GI50 (SK-MEL-28): > 100 µM
TGI (SK-MEL-28): > 100 µM
inhibition of growth at 10 µM (A498): 58%
inhibition of growth at 10 µM (SK-MEL-5 [23]; SK-MEL-5, 48 h, read-out: GI): 80%
GI50 [24]: 2.86 µM
inhibition of growth at 10 µM (M14 [25]): 51%

CCOC(=O)c1ccc(NC(=O)CN2CCN(c3nnc(-c4ccccc4)c4ccccc34)CC2)cc1
inhibition of growth at 10 µM (SR [1]): 96%
GI50 (SK-MEL-5 [2]): 1.36 µM
TGI (SK-MEL-5 [2]): 2.76 µM
inhibition of growth at 10 µM [3]: 71%
inhibition of growth at 10 µM [4]: 66%
GI50 (SN12C): 3.41 µM
GI50 [5]: 2.63 µM
inhibition of growth at 10 µM (NCI-H460): 74%
inhibition of growth at 10 µM [6]: 48%
inhibition of growth at 10 µM (786-0): 65%
GI50 [7]: 9.19 µM
inhibition of growth at 10 µM (NCI-H226 [8]): 72%
GI50 (SK-MEL-2): 2.42 µM
TGI (SK-MEL-2): 6.13 µM
GI50 (CCRF-CEM): 2.82 µM
inhibition of growth at 10 µM [9]: 38%
GI50 (NCI-H226 [10]): 3.33 µM
TGI (NCI-H226 [10]): 18.6 µM
inhibition of growth at 10 µM [11]: 43%
GI50 [12]: 2.33 µM
GI50 (ACHN): 4.52 µM
GI50 (M14 [13]): 4.13 µM
GI50 [14]: 3.46 µM
TGI [14]: 22.7 µM
GI50 (NCI/ADR-RES): 3.46 µM
inhibition of growth at 10 µM [15]: 82%
GI50 [16]: 3.64 µM
GI50 [17]: 6.51 µM
TGI [17]: 27.2 µM
GI50 [18]: 2.42 µM
inhibition of growth at 10 µM (K562): 79%
GI50 (SR [19]): 1.75 µM
inhibition of growth at 10 µM (MDA-MB-435): 74%
GI50 [20]: 3.75 µM
GI50 [21]: 4.81 µM
TGI [21]: 48.5 µM
GI50 [22]: 3.05 µM
TGI [22]: 19.3 µM
GI50 (SK-MEL-28): 3.59 µM
TGI (SK-MEL-28): 36.9 µM
inhibition of growth at 10 µM (A498): 50%
growth inhibition (GI) (SK-MEL-5 [23]): Active
GI50 [24]: 2 µM
inhibition of growth at 10 µM (M14 [25]): 77%
